Active and inactive are the calls of the source. No cut-off for these calls is given here.
Legend:
Mus musculus [1] = experiment: Anticonvulsant activity in mouse assessed as protection against maximal electric shock-induced seizures at 100 mg/kg, ip after 4 hrs; type: functional, organism-based; set-up: dose 100 mg/kg
Outline: (§1)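 Phase I maximal electroshock screen in mice. Compound given ip as a suspension in 0.5% methylcellulose at 30, 100 or 300 mg/kg, tested at 30 min and 4 h. Small groups (1–8); result is number protected/number tested.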

Mus musculus [2] = experiment: Anticonvulsant activity in mouse assessed as protection against maximal electric shock-induced seizures at 100 mg/kg, ip after 0.5 hrs; type: functional, organism-based; set-up: dose 100 mg/kg; outline: as §1
Mus musculus [3] = experiment: Anticonvulsant activity in mouse assessed as protection against maximal electric shock-induced seizures at 30 mg/kg, ip after 0.5 hrs; type: functional, organism-based; set-up: dose 30 mg/kg; outline: as §1
Mus musculus [4] = experiment: Anticonvulsant activity in mouse assessed as protection against maximal electric shock-induced seizures at 30 mg/kg, ip after 4 hrs; type: functional, organism-based; set-up: dose 30 mg/kg; outline: as §1
Mus musculus [5] = experiment: Anticonvulsant activity in mouse assessed as protection against maximal electric shock-induced seizures at 300 mg/kg, ip after 0.5 hrs; type: functional, organism-based; set-up: dose 300 mg/kg; outline: as §1
Mus musculus [6] = experiment: Anticonvulsant activity in mouse assessed as protection against maximal electric shock-induced seizures at 300 mg/kg, ip after 4 hrs; type: functional, organism-based; set-up: dose 300 mg/kg; outline: as §1
Mus musculus [7] = experiment: Anticonvulsant activity against subcutaneous pentylenetetrazole-induced seizures in mouse at 30 mg/kg, ip after 0.5 hrs; type: functional, organism-based; set-up: dose 30 mg/kg
Outline: (§2)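 Phase I screen in mice. Compound given ip as a suspension in 0.5% methylcellulose, read at 30 min and 4 h. Pentylenetetrazole 85 mg/kg in 0.9% NaCl was injected sc into the posterior midline and animals watched ≥30 min. Protection meant no clonic spasm lasting ≥5 s. Groups of 1–8 animals; result is protected/tested.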

Mus musculus [8] = experiment: Anticonvulsant activity against subcutaneous pentylenetetrazole-induced seizures in mouse at 30 mg/kg, ip after 4 hrs; type: functional, organism-based; set-up: dose 30 mg/kg; outline: as §2
Mus musculus [9] = experiment: Anticonvulsant activity against subcutaneous pentylenetetrazole-induced seizures in mouse at 100 mg/kg, ip after 0.5 hrs; type: functional, organism-based; set-up: dose 100 mg/kg; outline: as §2
Mus musculus [10] = experiment: Anticonvulsant activity against subcutaneous pentylenetetrazole-induced seizures in mouse at 100 mg/kg, ip after 4 hrs; type: functional, organism-based; set-up: dose 100 mg/kg; outline: as §2
Mus musculus [11] = experiment: Anticonvulsant activity against subcutaneous pentylenetetrazole-induced seizures in mouse at 300 mg/kg, ip after 0.5 hrs; type: functional, organism-based; set-up: dose 300 mg/kg; outline: as §2
Mus musculus [12] = experiment: Anticonvulsant activity against subcutaneous pentylenetetrazole-induced seizures in mouse at 300 mg/kg, ip after 4 hrs; type: functional, organism-based; set-up: dose 300 mg/kg; outline: as §2
Mus musculus [13] = experiment: Neurotoxicity in mouse assessed as inability to maintain equilibrium on rotarod at 30 mg/kg, ip after 0.5 hrs by rotarod test; type: toxicity, organism-based; set-up: dose 30 mg/kg, route intraperitoneal; conditions: in vivo
Outline: (§3)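 Drug given ip to mice as a suspension in 0.5% methylcellulose. At the stated time after dosing, each mouse was placed on a 1 inch knurled rod turning at 6 rpm. Neurotoxicity = inability to stay balanced at least 1 min in each of three trials. Scored as animals toxic/animals tested in small groups.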

Mus musculus [14] = experiment: Neurotoxicity in mouse assessed as inability to maintain equilibrium on rotarod at 30 mg/kg, ip after 4 hrs by rotarod test; type: toxicity, organism-based; set-up: dose 30 mg/kg, route intraperitoneal; conditions: in vivo; outline: as §3
Mus musculus [15] = experiment: Neurotoxicity in mouse assessed as inability to maintain equilibrium on rotarod at 100 mg/kg, ip after 4 hrs by rotarod test; type: toxicity, organism-based; set-up: dose 100 mg/kg, route intraperitoneal; conditions: in vivo; outline: as §3
Mus musculus [16] = experiment: Neurotoxicity in mouse assessed as inability to maintain equilibrium on rotarod at 300 mg/kg, ip after 4 hrs by rotarod test; type: toxicity, organism-based; set-up: dose 300 mg/kg, route intraperitoneal; conditions: in vivo; outline: as §3
Rattus norvegicus [17] = experiment: Neurotoxicity in rat assessed as neurological deficit at 30 mg/kg, po after 0.25 hrs […]; type: toxicity, organism-based; set-up: dose 30 mg/kg, route oral; conditions: in vivo
Outline: (§4)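 Rats given the compound, suspended in 0.5% methylcellulose, by the stated route and dose. Neurological deficit was recorded at the listed times as ataxia and loss of placing response and muscle tone. Reported as number of rats showing toxicity/number tested.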

Rattus norvegicus [18] = experiment: Neurotoxicity in rat assessed as neurological deficit at 30 mg/kg, po after 0.5 hrs […]; type: toxicity, organism-based; set-up: dose 30 mg/kg, route oral; conditions: in vivo; outline: as §4
Rattus norvegicus [19] = experiment: Neurotoxicity in rat assessed as neurological deficit at 30 mg/kg, po after 1 hr […]; type: toxicity, organism-based; set-up: dose 30 mg/kg, route oral; conditions: in vivo; outline: as §4
Rattus norvegicus [20] = experiment: Neurotoxicity in rat assessed as neurological deficit at 30 mg/kg, po after 2 hrs […]; type: toxicity, organism-based; set-up: dose 30 mg/kg, route oral; conditions: in vivo; outline: as §4
Rattus norvegicus [21] = experiment: Neurotoxicity in rat assessed as neurological deficit at 30 mg/kg, po after 4 hrs by rotarod test; type: toxicity, organism-based; set-up: dose 30 mg/kg, route oral; conditions: in vivo; outline: as §4
Rattus norvegicus [22] = experiment: Anticonvulsant activity in rat assessed as protection against maximal electric shock-induced seizures at 30 mg/kg, po after 0.25 hrs; type: functional, organism-based; set-up: dose 30 mg/kg
Outline: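 MES test in rats dosed orally at 30 mg/kg as a suspension in 0.5% methylcellulose, read at 0.25–4 h. Four rats per time point; result is protected/tested.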

Mus musculus [23] = experiment: Neurotoxicity in mouse assessed as inability to maintain equilibrium on rotarod at 100 mg/kg, ip after 0.5 hrs by rotarod test; type: toxicity, organism-based; set-up: dose 100 mg/kg, route intraperitoneal; conditions: in vivo; outline: as §3
Mus musculus [24] = experiment: Neurotoxicity in mouse assessed as inability to maintain equilibrium on rotarod at 300 mg/kg, ip after 0.5 hrs by rotarod test; type: toxicity, organism-based; set-up: dose 300 mg/kg, route intraperitoneal; conditions: in vivo; outline: as §3
N1E-115 = experiment: Blockade of voltage-gated sodium channel in mouse N1E-115 cells assessed as stimulation at 100 umol at -90 mV holding potential by whole-cell patch clamp electrophysiological assay relative to control; type: cell-based
Outline: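 Whole-cell patch clamp with borosilicate glass electrodes on single cultured N1E-115 neuroblastoma cells. Compound at 100 µmol, holding potential -90 mV. Voltage-dependent sodium current expressed as % of control stimulation (no compound). Results from 5–8 cells averaged with SEM; significance by Student's t-test.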

Cc1cccc(C)c1OCC(=O)N[C@@H]1CCCC[C@H]1O.O=C(O)C(O)C(O)C(=O)O
Activity (Mus musculus [1]): inactive | Activity (Mus musculus [2]): inactive | Activity (Mus musculus [3]): inactive | Activity (Mus musculus [4]): inactive | Activity (Mus musculus [5]): Active | Activity (Mus musculus [6]): inactive | Activity (Mus musculus [7]): inactive | Activity (Mus musculus [8]): inactive | Activity (Mus musculus [9]): inactive | Activity (Mus musculus [10]): inactive | Activity (Mus musculus [11]): inactive | Activity (Mus musculus [12]): inactive | Activity (Mus musculus [13]): Non-toxic | Activity (Mus musculus [14]): Non-toxic | Activity (Mus musculus [15]): Non-toxic | Activity (Mus musculus [16]): Non-toxic | Activity (Rattus norvegicus [17]): Non-toxic | Activity (Rattus norvegicus [18]): Non-toxic | Activity (Rattus norvegicus [19]): Non-toxic | Activity (Rattus norvegicus [20]): Non-toxic | Activity (Rattus norvegicus [21]): Non-toxic | Activity (Rattus norvegicus [22]): inactive

Cc1cccc(C)c1OCC(=O)N[C@@H]1CCCC[C@@H]1O
Activity (Mus musculus [1]): inactive | Activity (Mus musculus [3]): inactive | Activity (Mus musculus [4]): inactive | Activity (Mus musculus [5]): Active | Activity (Mus musculus [6]): inactive | Activity (Mus musculus [7]): inactive | Activity (Mus musculus [8]): inactive | Activity (Mus musculus [9]): inactive | Activity (Mus musculus [10]): inactive | Activity (Mus musculus [11]): inactive | Activity (Mus musculus [12]): inactive | Activity (Mus musculus [13]): Non-toxic | Activity (Mus musculus [23]): Non-toxic | Activity (Mus musculus [24]): Non-toxic | Activity (Mus musculus [14]): Non-toxic | Activity (Mus musculus [15]): Non-toxic | Activity (Mus musculus [16]): Non-toxic

Cc1cccc(C)c1OCC(=O)N[C@H]1CCCC[C@H]1O
Activity (Mus musculus [1]): inactive | Activity (Mus musculus [3]): inactive | Activity (Mus musculus [4]): inactive | Activity (Mus musculus [5]): Active | Activity (Mus musculus [6]): inactive | Activity (Mus musculus [7]): inactive | Activity (Mus musculus [8]): inactive | Activity (Mus musculus [9]): inactive | Activity (Mus musculus [10]): inactive | Activity (Mus musculus [11]): Active | Activity (Mus musculus [12]): inactive | Activity (Mus musculus [13]): Non-toxic | Activity (Mus musculus [23]): Non-toxic | Activity (Mus musculus [14]): Non-toxic | Activity (Mus musculus [15]): Non-toxic | Activity (Mus musculus [16]): Non-toxic

NC(=O)N1c2ccccc2C=Cc2ccccc21
Activity (N1E-115): 78%
